Test results taken from ChEMBL document CHEMBL4118283, “Discovery of a novel 2-(1H-pyrazolo[3,4-b]pyridin-1-yl)thiazole derivative as an EP1 receptor antagonist and in vivo studies in a bone fracture model” (Bioorg Med Chem Lett, 2018).
Active and inactive are the calls of the source. No cut-off for these calls is given here.

How the values were obtained:
[1] = target: T1, Prostaglandin E2 receptor EP1 subtype (Homo sapiens, UniProt P34995); assay: Antagonist activity at EP1 receptor (unknown origin) by reporter gene assay; type: functional
T1 sequence (P34995 whole entry): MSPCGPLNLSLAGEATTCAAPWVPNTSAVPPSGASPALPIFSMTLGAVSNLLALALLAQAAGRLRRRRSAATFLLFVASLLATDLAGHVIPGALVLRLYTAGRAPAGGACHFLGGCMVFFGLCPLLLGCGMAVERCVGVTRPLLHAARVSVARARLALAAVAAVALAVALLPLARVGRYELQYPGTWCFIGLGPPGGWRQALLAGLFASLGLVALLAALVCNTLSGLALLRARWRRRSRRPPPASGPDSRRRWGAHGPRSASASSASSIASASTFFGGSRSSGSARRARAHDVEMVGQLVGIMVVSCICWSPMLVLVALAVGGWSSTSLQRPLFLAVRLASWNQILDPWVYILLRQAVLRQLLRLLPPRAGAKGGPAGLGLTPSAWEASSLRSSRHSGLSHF

[2] = Permeability in MDCK cells; type: ADME, cell-based, Canis lupus familiaris; settings: dog, read-out: permeability
[3] = Intrinsic clearance in human; type: ADME, organism-based; settings: in vivo
[4] = Intrinsic clearance in rat; type: ADME, organism-based; settings: in vivo
[5] = target: T2, Prostaglandin E2 receptor EP1 subtype (Homo sapiens) (UniProt P34995); assay: Antagonist activity at EP1 receptor (unknown origin) at 100 nM by reporter gene assay relative to control; type: functional
T2 sequence (whole entry): T1 sequence (P34995 whole entry)

[6] = Cmax in Sprague-Dawley rat at 10 to 100 mg/kg, po by LC-MS/MS analysis; type: ADME, organism-based; settings: in vivo
Procedure, shortened: (§1)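 Single oral dose of 10, 30 or 100 mg/kg to 7-week-old female Sprague–Dawley rats (n = 3), vehicle 10% v/v DMSO, 5% v/v Cremophor EL, 85% v/v water. Subclavian-vein blood drawn at 0.5, 1, 2, 4, 8 and 24 h post dose; plasma separated by centrifugation and drug measured by LC-MS/MS.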

[7] = test system: Rattus norvegicus; assay: AUC (0 to 8 hrs) in Sprague-Dawley rat at 10 to 100 mg/kg, po by LC-MS/MS analysis; type: ADME, organism-based; settings: in vivo; procedure, shortened: as §1
[8] = target: Prostaglandin E2 receptor EP4 subtype (Homo sapiens, UniProt P35408); assay: Binding affinity to EP4 receptor (unknown origin)
Sequence of Prostaglandin E2 receptor EP4 subtype (P35408 whole entry): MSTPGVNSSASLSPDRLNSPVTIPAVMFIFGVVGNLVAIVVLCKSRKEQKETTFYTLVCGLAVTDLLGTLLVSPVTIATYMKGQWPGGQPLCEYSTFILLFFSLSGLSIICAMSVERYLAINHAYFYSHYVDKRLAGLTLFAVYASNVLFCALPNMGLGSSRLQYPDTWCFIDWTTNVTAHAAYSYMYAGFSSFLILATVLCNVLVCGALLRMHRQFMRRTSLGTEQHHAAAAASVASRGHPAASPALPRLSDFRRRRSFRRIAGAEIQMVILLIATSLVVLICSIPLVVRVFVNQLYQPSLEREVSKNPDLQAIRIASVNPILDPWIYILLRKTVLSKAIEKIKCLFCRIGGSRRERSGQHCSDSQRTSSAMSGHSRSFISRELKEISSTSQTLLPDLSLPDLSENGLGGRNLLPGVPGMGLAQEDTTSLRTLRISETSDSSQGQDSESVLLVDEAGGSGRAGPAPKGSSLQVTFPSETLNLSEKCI

[9] = Drug uptake in Sprague-Dawley rat plasma at 100 mg/kg, po after 24 hrs by LC-MS/MS analysis; type: ADME, organism-based; settings: in vivo; procedure, shortened: as §1
[10] = Cmax in Sprague-Dawley rat at 10 mg/kg, po by LC-MS/MS analysis; type: ADME, organism-based; parameters: dose 10 mg/kg, route oral; settings: in vivo; procedure, shortened: as §1
[11] = test system: Rattus norvegicus; assay: Osteogenic activity in Sprague-Dawley rat drill-hole femoral fracture model assessed as callus formation at 100 mg/kg, po qd for 28 days; type: functional, organism-based; settings: in the assay text read “closed” for “drill-hole”
Procedure, shortened: (§2)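 Closed mid-diaphyseal femur fracture in 8-week-old Sprague–Dawley rats under ip pentobarbital (50 mg/kg). Medial parapatellar arthrotomy, 1 mm drill hole at intercondylar fossa, 21-gauge needle inserted through the medullary canal, fracture by three-point bending. Oral drug or 0.5% MC vehicle given for 28 days. Radiographs at 0, 7, 14, 21, 28 days; outer hard callus area traced by image analysis.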

[12] = test system: Rattus norvegicus; assay: Osteogenic activity in Sprague-Dawley rat drill-hole femoral fracture model assessed as callus formation at 30 mg/kg, po bid for 28 days; type: functional, organism-based; settings: in the assay text read “closed” for “drill-hole”; procedure, shortened: as §2
[13] = target: Prostaglandin E2 receptor EP2 subtype (Homo sapiens, UniProt P43116); assay: Binding affinity to EP2 receptor (unknown origin)
Sequence of Prostaglandin E2 receptor EP2 subtype (P43116 whole entry): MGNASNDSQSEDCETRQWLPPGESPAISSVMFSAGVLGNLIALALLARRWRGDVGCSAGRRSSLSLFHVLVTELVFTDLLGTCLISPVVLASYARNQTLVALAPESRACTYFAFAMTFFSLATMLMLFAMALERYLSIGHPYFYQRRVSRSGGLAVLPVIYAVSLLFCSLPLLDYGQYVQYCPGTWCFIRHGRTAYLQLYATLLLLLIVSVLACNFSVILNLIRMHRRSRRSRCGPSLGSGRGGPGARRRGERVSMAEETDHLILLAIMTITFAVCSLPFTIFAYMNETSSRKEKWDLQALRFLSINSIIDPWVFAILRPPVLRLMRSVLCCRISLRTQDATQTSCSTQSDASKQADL

[14] = Cmax in Sprague-Dawley rat at 100 mg/kg, po by LC-MS/MS analysis; type: ADME, organism-based; parameters: dose 100 mg/kg, route oral; settings: in vivo; procedure, shortened: as §1
[15] = Drug uptake in Sprague-Dawley rat plasma at 100 mg/kg, po qd for 4 weeks by LC-MS/MS analysis; type: ADME, organism-based; settings: in vivo, 672 h
Procedure, shortened: (§3)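 Sprague–Dawley rats with femoral fractures dosed orally for 28 days (30 mg/kg once daily, 30 mg/kg twice daily, or 100 mg/kg once daily). Subclavian-vein blood taken 30 min before dosing (trough) or 1 h after dosing on days 1, 2, 3, 7, 14, 21 and 28; plasma drug measured by LC-MS/MS.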

[16] = Drug uptake in Sprague-Dawley rat plasma at 30 mg/kg, po qd for 4 weeks by LC-MS/MS analysis; type: ADME, organism-based; settings: in vivo, 672 h; procedure, shortened: as §3
[17] = target: T3, Prostaglandin E2 receptor EP3 subtype (Homo sapiens, UniProt P43115); assay: Binding affinity to EP3 receptor (unknown origin)
T3 sequence (P43115 whole entry): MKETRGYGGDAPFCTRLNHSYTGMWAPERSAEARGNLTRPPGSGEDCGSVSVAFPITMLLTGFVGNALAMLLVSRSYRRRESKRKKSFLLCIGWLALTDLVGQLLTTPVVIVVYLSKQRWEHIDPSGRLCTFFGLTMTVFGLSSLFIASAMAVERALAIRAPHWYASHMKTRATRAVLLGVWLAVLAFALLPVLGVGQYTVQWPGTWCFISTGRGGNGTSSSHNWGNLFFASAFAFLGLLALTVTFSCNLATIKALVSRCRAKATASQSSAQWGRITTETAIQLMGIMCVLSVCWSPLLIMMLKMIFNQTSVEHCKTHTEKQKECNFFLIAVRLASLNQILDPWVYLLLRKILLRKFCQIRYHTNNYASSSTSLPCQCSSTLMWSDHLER

[18] = test system: Rattus norvegicus; assay: Osteogenic activity in Sprague-Dawley rat drill-hole femoral fracture model assessed as callus formation at 30 mg/kg, po qd for 28 days; type: functional, organism-based; settings: in the assay text read “closed” for “drill-hole”; procedure, shortened: as §2
[19] = Drug uptake in Sprague-Dawley rat plasma at 30 mg/kg, po bid for 4 weeks by LC-MS/MS analysis; type: ADME, organism-based; settings: in vivo, 672 h; procedure, shortened: as §3
[20] = Protein binding in Sprague-Dawley rat plasma at 10 to 100 mg/kg, po by LC-MS/MS analysis; type: ADME, organism-based; settings: read-out: PPB (converted)
[21] = Cmax in Sprague-Dawley rat at 30 mg/kg, po by LC-MS/MS analysis; type: ADME, organism-based; parameters: dose 30 mg/kg, route oral; settings: in vivo; procedure, shortened: as §1
[22] = test system: Salmonella typhimurium; assay: Mutagenicity in Salmonella typhimurium by Ames test; type: toxicity, organism-based; settings: salmonella enterica subsp. enterica serovar typhimurium
[23] = target: T1, Prostaglandin E2 receptor EP1 subtype; assay: Binding affinity to EP1 receptor (unknown origin) by binding assay
[24] = Oral bioavailability in Sprague-Dawley rat at 10 to 100 mg/kg by LC-MS/MS analysis; type: ADME, organism-based; settings: in vivo

## O=C(O)c1csc(-n2nc(-c3ccccc3)c3ccc(N4CCC4)nc32)n1
[1]
  IC50: 40 nM

## O=C(O)c1csc(-n2nc(C3=CCCCO3)c3ccc(C(F)(F)F)cc32)n1
[1]
  IC50: 0.7 nM
[2]
  Papp: 39 ×10⁻⁶ cm/s
[3]
  CLint scaled: 146 mL/min/kg
[4]
  CLint scaled: 232 mL/min/kg

## O=C(O)c1csc(Cn2nc(-c3ccccc3)c3ccc(C(F)(F)F)cc32)n1
[1]
  IC50: 12 nM
[2]
  Papp: 19.7 ×10⁻⁶ cm/s
[3]
  CLint scaled: 48 mL/min/kg
[4]
  CLint scaled: 111 mL/min/kg

## O=C(O)c1csc(-n2nc(-c3ccccc3)c3ccc(N4CCCC4)nc32)n1
[5]
  inhibition: 11%

## O=C(O)c1csc(-n2nc(-c3ccccc3)c3ncc(C(F)(F)F)cc32)n1
[1]
  IC50: 12 nM

## CN(C)c1ccc2c(-c3ccccc3)nn(-c3nc(C(=O)O)cs3)c2n1
[1]
  IC50: 12 nM

## O=C(O)c1csc(-n2nc(-c3ccccc3)c3ccc(C(F)(F)F)cc32)n1
[6]
  Cmax: 5.34 µM
[7]
  AUC: 9.27 microM/L.hr

## O=C(O)c1csc(-n2nc(-c3ccccc3)c3ccc(C(F)(F)F)nc32)n1
[8]
  Ki: > 2700 nM
[9]
  Drug uptake: Active
[10]
  Cmax: 24.8 µM
[6]
  Cmax: 2.62 µM
[11]
  Activity: Active
[12]
  Activity: Active
[13]
  Ki: > 8700 nM
[14]
  Cmax: 179 µM
[1]
  IC50: 0.3 nM
[15]
  Drug uptake: Active
[16]
  Drug uptake: Active
[17]
  Ki: > 5000 nM
[18]
  Activity: Active
[19]
  Drug uptake: Active
[7]
  AUC: 5.71 microM/L.hr
[20]
  fraction unbound: 0.026
[21]
  Cmax: 75.1 µM
[22]
  Activity: Non-Toxic
[23]
  Ki: 8.7 nM
[2]
  Papp: 23.5 ×10⁻⁶ cm/s
[3]
  CLint scaled: 70 mL/min/kg
[24]
  bioavailability: 26%
[4]
  CLint scaled: 94 mL/min/kg
